The record followed here is ChEMBL document CHEMBL4513216, “Probing the Open Global Health Chemical Diversity Library for Multistage-Active Starting Points for Next-Generation Antimalarials” (ACS Infect Dis, 2020).

A short description of the data set: Toxicity liver stage against HepG2, at 10uM. The data set is classed as cell-based. Also on record: test concentration 10 uM, cell line HepG2-A16-CD81EGFP. The following applies: human, HepG2-A16-CD81EGFP cells; read-out: INHIBITION
The method, boiled down:
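Uninfected HepG2-A16-CD81EGFP cells, 3 × 10^3 per well, 1536-well, plated on prespotted compound at 10 μM final, parasite-free screening media added to match infected plates; puromycin 10 μM positive, DMSO 0.5% negative; run in parallel with 48 h PbLuc assay at 37 °C, 5% CO2; viability by CellTiter-Glo luminescence, normalized to controls.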
Regarding `CC(=O)N1CC[C@H]2CC(=O)N(CCc3c[nH]cn3)CC[C@H]2C1`, the cytotoxicity at 10 µM was -2.77%.

Take `Cc1ccc(C)c(-n2ncc(C(=O)N(C)CCc3ccccn3)c2N)c1`: the cytotoxicity at 10 µM was -1.57%.

As for `Cc1nn(-c2ccc(C(=O)O)cc2)c2c1C(c1cccs1)SCC(=O)N2` (stereo not given), the cytotoxicity at 10 µM is -0.607%.

As to `Cn1nccc1-c1ccc2nc(C3CCNCC3)nn2c1`, the cytotoxicity at 10 µM stood at 10.3%.

With `O=C(c1ccoc1)N1CCc2ncc(Cn3cccn3)n2CC1`, the cytotoxicity at 10 µM worked out at 6.9%.

Consider `CCOC(=O)Cn1cccc(S(=O)(=O)N2CCCC2)c1=O`, for which the cytotoxicity at 10 µM was 13.4%.

On to `Cc1csc([C@@H]2C[C@@H]3CCN(Cc4cnn(C)c4)C[C@H]3O2)n1`, for which the cytotoxicity at 10 µM is -4.87%.

For `Cn1cc(CN2CCC3(CCCN(Cc4ccccn4)C3)CC2)cn1`, the cytotoxicity at 10 µM is -6.54%.

`O=C(Cn1nc(C(F)(F)F)c(Cl)c1C1CC1)NN1CCOCC1`: the cytotoxicity at 10 µM came to 5.01%.

With `CC(CN1CCOCC1)n1cncc1-c1cnn(Cc2ccccc2)c1` (stereo not given), the cytotoxicity at 10 µM stood at 6.33%.

Take `CS(=O)(=O)N1CC(c2ccnc(Nc3ccccn3)n2)C1`: the cytotoxicity at 10 µM came to 13.8%.

For the compound `Fc1ccccc1Oc1nccnc1C1CCCN(C2CCOCC2)C1` (stereo not given), the cytotoxicity at 10 µM was -9.4%.

Regarding `c1c[nH]c(CN2CCCC(Cc3ccc(NC4CCCC4)nn3)C2)n1` (stereo not given), the cytotoxicity at 10 µM was -3.95%.

With `Cc1cc(CCC2CN(CC3(O)CCCCC3)CCO2)ncn1` (stereo not given), the cytotoxicity at 10 µM was 2.97%.

With `O=C(c1cc[nH]n1)N1CCC(c2cc(Nc3ccccn3)n[nH]2)CC1`, the cytotoxicity at 10 µM was -37.1%.

As for `OCCN1CCCC(c2nccnc2Oc2ccccc2)C1` (stereo not given), the cytotoxicity at 10 µM was -25.5%.

With `Cc1nn(C)cc1C(=O)N1CCCC(n2nnc3cc(F)ccc32)C1` (stereo not given), the cytotoxicity at 10 µM is -11%.

For the compound `Cc1ccc(=O)n(CC2(O)CCN(Cc3cnn(C)c3)CC2)n1`, the cytotoxicity at 10 µM amounted to 3.12%.

Consider `Cc1ccc(CN(C)C(=O)c2cc3c(c(S(N)(=O)=O)c2)CCC3)o1`, for which the cytotoxicity at 10 µM was -52.5%.

On to `COc1cc(NCC(=O)NC(C)(C#N)C(C)C)cc(OC)c1OC` (stereo not given), for which the cytotoxicity at 10 µM was -7.33%.

For the compound `Cc1cc(N(C)C)nc(N(C)Cc2csc(C)n2)n1`, the cytotoxicity at 10 µM turned out to be 7.06%.

Consider `CC(Cc1ccco1)NS(=O)(=O)N1CCCCC1` (stereo not given), for which the cytotoxicity at 10 µM was -0.867%.

Consider `CC(O)CCN(C)C(=O)Nc1cccc(F)c1` (stereo not given), for which the cytotoxicity at 10 µM was -6.16%.

As for `Cc1nc(C)n(CC2CCCN2Cc2cn3ccccc3c2C#N)n1` (stereo not given), the cytotoxicity at 10 µM came to 2.8%.

Turning to `COc1ccc(CN2CCCC(n3cccn3)C2)c(Cl)c1OC` (stereo not given), the cytotoxicity at 10 µM was 4.48%.

Consider `N#Cc1ccc(Cn2cncn2)c(F)c1`, for which the cytotoxicity at 10 µM was -1.49%.

`Cc1ccc(CN(C)C(=O)NCC(C)(C)S(C)(=O)=O)s1`: the cytotoxicity at 10 µM is 15.6%.

As to `N#Cc1cc(F)ccc1NCC1CCS(=O)(=O)CC1`, the cytotoxicity at 10 µM came out at 2.02%.

For the compound `CCCN(C(=O)CN1CCN(CC(C)O)CC1)C1=CCCCC1` (stereo not given), the cytotoxicity at 10 µM amounted to 4.13%.

For `COC(=O)C1CCN(C(=O)Cn2nc(C)nc2-c2ccccc2)CC1`, the cytotoxicity at 10 µM was -0.159%.

For `Cc1cnn(CCNCC(=O)N2CCN(c3ccccc3)CC2)c1`, the cytotoxicity at 10 µM is -6.74%.

Consider `CC(CNC(=O)NCc1ccoc1)N1CCc2sccc2C1` (stereo not given), for which the cytotoxicity at 10 µM is -4.8%.

With `Cc1ccc(CNC(=O)C2CCN(C(=O)c3ccccc3)CC2)n1C`, the cytotoxicity at 10 µM is 1.2%.

In the case of `CCC(=O)NCc1ccccc1Cn1ccnc1`, the cytotoxicity at 10 µM was -1.21%.

On to `COc1c(CNCc2ccccc2CO)c(C)nn1C`, for which the cytotoxicity at 10 µM is 1.04%.

Consider `CC(C)c1nn(C)c(N(C)C)c1CNCc1cccnc1`, for which the cytotoxicity at 10 µM is -4.6%.

With `Cc1nn(CCO)c(C)c1CNC1CCc2c(F)cccc21` (stereo not given), the cytotoxicity at 10 µM worked out at 4.59%.

For the compound `CC(C)COCCC(=O)Nc1ccc2oc(=O)n(CCN(C)C)c2c1`, the cytotoxicity at 10 µM was -7.59%.

In the case of `c1cncc(CN(Cc2ccc3c(c2)OCCO3)CC2CCCO2)c1` (stereo not given), the cytotoxicity at 10 µM amounted to 1.22%.

For `CC1CCN(C)c2ccccc2N1C(=O)c1ccc(=O)n(C)c1` (stereo not given), the cytotoxicity at 10 µM is -0.117%.

With `Cc1ncccc1C(=O)Nc1cccc2c1C(=O)NC2`, the cytotoxicity at 10 µM was 1.85%.

Regarding `CC(C)C(=O)NCCNC(=O)C(C)OCC(F)(F)F` (stereo not given), the cytotoxicity at 10 µM is -5.56%.

Consider `O=C(NCC(O)c1ccccc1C(F)(F)F)c1cccnc1` (stereo not given), for which the cytotoxicity at 10 µM is -2.9%.

For the compound `CCOc1ccc(C(F)(F)F)cc1NC(=O)N1CCC(C(N)=O)CC1`, the cytotoxicity at 10 µM amounted to 0.425%.

As for `CC(C)COC(C)C(=O)N1CCCCCC1` (stereo not given), the cytotoxicity at 10 µM worked out at 1.31%.

With `OCCOc1cc(F)ccc1NCc1nc(-c2ccoc2)no1`, the cytotoxicity at 10 µM is -46.9%.

For `CC(C)CCN(C)C(=O)c1cnc2c(cnn2CC(C)C)c1`, the cytotoxicity at 10 µM is -0.0554%.

With `CC(C)c1cc(C(=O)NCC(O)C2CCOCC2)nn1C(C)(C)C` (stereo not given), the cytotoxicity at 10 µM was -9.55%.

For `Cn1cc(NC(=O)Cc2ccccc2Br)cc1C(N)=O`, the cytotoxicity at 10 µM is -1%.

As for `O=C(COCC1CC1)Nc1ncccc1I`, the cytotoxicity at 10 µM is 22.5%.

In the case of `CCOc1ncccc1NC(=O)N1CCC(n2cncn2)CC1`, the cytotoxicity at 10 µM was found to be 6.64%.

For the compound `CS(=O)(=O)CCOCCNc1ccc(Br)cn1`, the cytotoxicity at 10 µM was -4.71%.

For `COCCOc1ccc(F)cc1NCc1nc2ccccc2n1C`, the cytotoxicity at 10 µM was 6.29%.

`Cn1c(SCC2OCCc3ccccc32)n[nH]c1=O` (stereo not given): the cytotoxicity at 10 µM is -5.76%.

With `CCc1nc(NS(=O)(=O)c2ccc(F)cc2C)no1`, the cytotoxicity at 10 µM is -10.9%.

Consider `Cc1nccc(CNC(=O)NCCOc2ccc(F)c(F)c2)n1`, for which the cytotoxicity at 10 µM is -17%.

Consider `CC(NC1CCN(CCS(C)(=O)=O)CC1)c1ccc(Cl)cc1` (stereo not given), for which the cytotoxicity at 10 µM was -6.51%.

As for `CCOC(=O)NC(CNC(=O)c1ccccn1)CC(C)C` (stereo not given), the cytotoxicity at 10 µM is 10.2%.

For `CN(Cc1nnc(C2CC2)n1C)C1CCN(Cc2ccccc2F)C1` (stereo not given), the cytotoxicity at 10 µM was -15.1%.

Take `COCCn1c2c(ccc1=O)CCN(C(=O)NC1CC1)CC2`: the cytotoxicity at 10 µM turned out to be 1.77%.

As for `O=c1cc(CN2CCCC2)nc2n1CCCN(CC1CC1)C2`, the cytotoxicity at 10 µM is -111%.

Regarding `COCCCNc1nc(CNC(=O)C2CCC2)cc(-c2ccco2)n1`, the cytotoxicity at 10 µM was -11%.

For `Cc1ccccc1C(CNc1ncnc2c1CCNC2)N(C)C` (stereo not given), the cytotoxicity at 10 µM stood at 5.31%.

With `CCC[C@@H]1CN(C(=O)c2cc(-c3cccs3)n(C)n2)C[C@H]1N(C)C`, the cytotoxicity at 10 µM was -1.84%.

For `Cn1c(Cn2cccn2)nnc1C1CCN(Cc2cccnc2)CC1`, the cytotoxicity at 10 µM worked out at 6.01%.

In the case of `Cc1cc(C(F)(F)F)cc(=O)n1CCCn1cnnn1`, the cytotoxicity at 10 µM was determined as 1.16%.

With `CCc1c(C)nn(CCNC(=O)Cc2csc(C)n2)c1C`, the cytotoxicity at 10 µM is 0.129%.

On to `CCc1cc(NC(C)(C)C)nc(N2CCOCC2)n1`, for which the cytotoxicity at 10 µM was 0.393%.

On to `COCCc1noc(-c2ccc(N[C@H]3CCCCNC3=O)nc2)n1`, for which the cytotoxicity at 10 µM amounted to 6.9%.

On to `Cn1ccc2c(-c3ccc(NC4CC4)nn3)ccnc21`, for which the cytotoxicity at 10 µM was 10.4%.

On to `Cc1ccc(CN2CCCC(c3nnc(CN4CCCC4)n3C)C2)s1` (stereo not given), for which the cytotoxicity at 10 µM was determined as 0.9%.

With `CC(C)N1CC(C(=O)NCCc2csc(-c3ccncc3)n2)CC1=O` (stereo not given), the cytotoxicity at 10 µM is -21%.

With `O=C(c1cnc(COc2ccccc2)nc1O)N1CCOCC1`, the cytotoxicity at 10 µM was found to be 2.55%.

Turning to `CCn1nc(CC(C)C)cc1C(=O)NCCn1cccc1`, the cytotoxicity at 10 µM was -5.94%.

Consider `CCn1cc(CN2CCCn3nc(CNC(=O)C4CCC4)cc3C2)cn1`, for which the cytotoxicity at 10 µM was -11.6%.

Turning to `Cc1[nH]c(=O)c(C#N)cc1C(=O)N1C[C@@H](CN2CCCC2)C[C@H](CO)C1`, the cytotoxicity at 10 µM is -8.08%.

With `COc1ccc(-c2cc(N)on2)cc1`, the cytotoxicity at 10 µM was -12.8%.

Turning to `c1cc(NC2CC3(CCN(Cc4cc[nH]n4)C3)C2)ncn1` (stereo not given), the cytotoxicity at 10 µM is -4.71%.

With `N#CCCN(C(=O)CN1CCCC1c1ccsc1)c1ccccc1` (stereo not given), the cytotoxicity at 10 µM is -8.42%.

Take `COc1ccc(CCNC(=O)CN2CCCC2c2noc(C)n2)cc1` (stereo not given): the cytotoxicity at 10 µM is 0.772%.

Consider `Cc1ncc(C(=O)N2CCCC(n3nc(C)nc3C)C2)c(C(C)C)n1` (stereo not given), for which the cytotoxicity at 10 µM was -1.81%.

As to `Cc1noc(CCCC(=O)NC(C)c2ccc(Cl)s2)n1` (stereo not given), the cytotoxicity at 10 µM is -9.48%.

Turning to `CNC(=O)c1cc(C)n(-c2cccc(OC)c2)c1C`, the cytotoxicity at 10 µM is -18.1%.

`Cc1nn(-c2ccccc2)cc1C(=O)N1CCCC(n2ccnc2)C1` (stereo not given): the cytotoxicity at 10 µM was -14.4%.

As to `CN(C)CC1CN(Cc2coc(-c3ccccc3)n2)CCO1` (stereo not given), the cytotoxicity at 10 µM was -10.8%.

As for `CCn1cnnc1CNC(=O)N1CCCC1`, the cytotoxicity at 10 µM was -3.3%.

As to `CCN1CCC(CNC(=O)C2(c3cccc(C)c3)CCCCC2)CC1`, the cytotoxicity at 10 µM was -11.8%.

With `CC(C)OCC(=O)N1CCCN(Cc2ccc(C#N)cc2)CC1`, the cytotoxicity at 10 µM was -7.41%.

With `O=C(NCCCN1CCCC1)c1n[nH]c(=O)c2ccccc12`, the cytotoxicity at 10 µM is -6.62%.

As to `Cn1cnc2c1CCN(CCCc1ccccc1)C2`, the cytotoxicity at 10 µM is -1.13%.

As to `O=C(NCC1CCCO1)c1cc(-c2ccncc2)c2cnccc2n1` (stereo not given), the cytotoxicity at 10 µM worked out at 1.05%.

For the compound `Cc1nc(CN2CCn3cc(CNC(=O)C4CCC4)nc3C2)cs1`, the cytotoxicity at 10 µM is -6.52%.

With `COc1ccc(-c2cc(C3CCCNC3)ccn2)cc1` (stereo not given), the cytotoxicity at 10 µM amounted to 0.288%.

Take `CCN(CC)Cc1cc(=O)n2c(n1)CN(S(=O)(=O)C1CC1)CCC2`: the cytotoxicity at 10 µM worked out at 6.95%.

Regarding `O=C(Cc1cccnc1)N1CCC2(CC1)CCN(C1CCOCC1)C2`, the cytotoxicity at 10 µM is -8.16%.

As to `COCCN1CCC2(CCN(Cc3cccs3)CC2)C1=O`, the cytotoxicity at 10 µM amounted to 1.22%.

Regarding `Cn1cc(CN2CCC3(C2)CN(Cc2ccsc2)C3)cn1`, the cytotoxicity at 10 µM is -11.2%.

As for `CCn1nnc2c1C(COCC(=O)N(C)C)CN(Cc1ccco1)C2` (stereo not given), the cytotoxicity at 10 µM is -4.96%.

`O=C(N[C@@H]1CN(CC2CC2)[C@@H]2CCCO[C@@H]21)c1cscn1`: the cytotoxicity at 10 µM was -109%.

For the compound `Cc1[nH]c2cc(C3CCCCN3C(=O)C3CC3)nn2c(=O)c1C` (stereo not given), the cytotoxicity at 10 µM is -5.34%.
